Data: ChEMBL document CHEMBL1139955, “C(4)-alkyl substituted furanyl cyclobutenediones as potent, orally bioavailable CXCR2 and CXCR1 receptor antagonists” (Bioorg Med Chem Lett, 2007)

Tests used:
[1] = target: T1, C-X-C chemokine receptor type 1 (Homo sapiens, UniProt P25024); assay: Displacement of [125I]IL8 from human CXCR1 expressed in CHO cells by SPA; assay type: cell-based
T1 sequence (P25024 whole entry): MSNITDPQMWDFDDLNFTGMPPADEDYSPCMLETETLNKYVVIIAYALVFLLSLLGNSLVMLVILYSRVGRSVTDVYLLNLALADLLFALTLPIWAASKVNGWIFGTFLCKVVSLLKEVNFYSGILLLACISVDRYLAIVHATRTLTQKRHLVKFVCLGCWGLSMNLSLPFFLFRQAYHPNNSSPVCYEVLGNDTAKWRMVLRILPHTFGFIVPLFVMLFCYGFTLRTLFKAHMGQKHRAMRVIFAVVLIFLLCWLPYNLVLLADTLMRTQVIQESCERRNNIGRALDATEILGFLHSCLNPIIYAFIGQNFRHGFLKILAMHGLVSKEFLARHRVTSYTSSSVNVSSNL

[2] = target: T2, C-X-C chemokine receptor type 2 (Homo sapiens, UniProt P25025); assay: Displacement of [125I]IL8 from human CXCR2 expressed in CHO cells by SPA; assay type: cell-based
T2 sequence (P25025 whole entry): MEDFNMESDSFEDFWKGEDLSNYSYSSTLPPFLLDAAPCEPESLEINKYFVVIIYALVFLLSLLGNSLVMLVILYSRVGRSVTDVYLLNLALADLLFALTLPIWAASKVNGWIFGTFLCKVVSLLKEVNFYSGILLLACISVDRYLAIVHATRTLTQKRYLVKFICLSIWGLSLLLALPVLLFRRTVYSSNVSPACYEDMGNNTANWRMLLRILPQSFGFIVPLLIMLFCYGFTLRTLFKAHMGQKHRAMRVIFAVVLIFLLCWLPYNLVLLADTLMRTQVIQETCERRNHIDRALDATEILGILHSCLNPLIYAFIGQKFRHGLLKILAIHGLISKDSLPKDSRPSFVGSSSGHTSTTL

[3] = AUC in rat at 10 mg/kg, po after 6 hrs; assay type: ADME, organism-based; design: time < 6 hr, dose 10 mg/kg, route oral; details: plasma
[4] = Cmax in rat at 10 mg/kg, po after 6 hrs; assay type: ADME, organism-based; design: dose 10 mg/kg, route oral; details: in vivo
[5] = species: Mus musculus; assay: Antiinflammatory activity against mouse model of cigarette smoke-induced neutrophilic inflammation; assay type: functional
[6] = Cmax in monkey at 3 mg/kg, po after 48 hrs; assay type: ADME, organism-based, Macaca mulatta; design: dose 3 mg/kg, route oral; details: rhesus monkey, in vivo
[7] = AUC in dog at 2 mg/kg, po after 48 hrs; assay type: ADME, organism-based, Canis lupus familiaris; design: time < 48 hr, dose 2 mg/kg, route oral; details: plasma
[8] = AUC in monkey at 3 mg/kg, po after 48 hrs; assay type: ADME, organism-based, Macaca mulatta; design: time < 48 hr, dose 3 mg/kg, route oral; details: rhesus monkey, plasma
[9] = species: Rattus norvegicus; assay: Antiinflammatory activity against rat model of lipopolysaccharide-induced pulmonary inflammation; assay type: functional
[10] = system: Neutrophil; assay: Inhibition of GROalpha-induced migration of human neutrophils by chemotaxis assay; assay type: functional, cell-based
How it was run: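 Human neutrophil migration stimulated with 30 nM Gro-α; IC50 determined.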

[11] = system: Neutrophil; assay: Inhibition of IL8-induced migration of human neutrophils by chemotaxis assay; assay type: functional, cell-based
How it was run: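 Human neutrophil migration stimulated with 3 nM IL-8; IC50 determined.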

[12] = Cmax in mouse at 25 mg/kg, po after 7 hrs; assay type: ADME, organism-based; design: dose 25 mg/kg, route oral; details: in vivo
[13] = AUC in mouse at 25 mg/kg, po after 7 hrs; assay type: ADME, organism-based; design: time < 7 hr, dose 25 mg/kg, route oral; details: plasma
[14] = Cmax in dog at 2 mg/kg, po after 48 hrs; assay type: ADME, organism-based, Canis lupus familiaris; design: dose 2 mg/kg, route oral; details: in vivo

Ki [1] [nM]	Ki [2] [nM]	Structure (SMILES)	also measured
10	4	CC[C@@H](Nc1c(Nc2cccc(C(=O)N(C)C)c2O)c(=O)c1=O)c1cc(C(C)(C)C)co1	
50	2	CC(C)c1coc([C@@H](C)Nc2c(Nc3cccc(C(=O)N(C)C)c3O)c(=O)c2=O)c1	
7.6	0.6	CCC(C)c1coc([C@@H](CC)Nc2c(Nc3cccc(C(=O)N(C)C)c3O)c(=O)c2=O)c1 (some centres undefined)	
14	4	CC(C)c1coc([C@H](Nc2c(Nc3cccc(C(=O)N(C)C)c3O)c(=O)c2=O)C(C)(C)C)c1	
123	10	CC[C@@H](Nc1c(Nc2cccc(C(=O)N(C)C)c2O)c(=O)c1=O)c1sccc1C	
7	1	CCc1coc([C@@H](CC)Nc2c(Nc3cccc(C(=O)N(C)C)c3O)c(=O)c2=O)c1	AUC at 6 h [3]: 17.4 µM·h
9	4	CC[C@@H](Nc1c(Nc2cccc(C(=O)N(C)C)c2O)c(=O)c1=O)c1cc(C)co1	AUC at 6 h [3]: 32.6 µM·h
3	1	CC[C@@H](Nc1c(Nc2cccc(C(=O)N(C)C)c2O)c(=O)c1=O)c1cc(C(C)C)co1	Cmax [4]: 3.8 µM; ED50 [5]: 1 mg/kg; Cmax [6]: 0.38 µM; AUC at 48 h [7]: 7.1 µM·h; AUC at 48 h [8]: 4.2 µM·h; ED50 [9]: 0.9 mg/kg; AUC at 6 h [3]: 5.4 µM·h; IC50 [10]: 0.5 nM; IC50 [1]: 7.3 nM; IC50 [11]: 37 nM; Cmax [12]: 4.6 µM; AUC at 7 h [13]: 4.6 µM·h; IC50 [2]: 1.3 nM; Cmax [14]: 5.3 µM
30	0.8	CCC(CC)c1coc([C@@H](CC)Nc2c(Nc3cccc(C(=O)N(C)C)c3O)c(=O)c2=O)c1	
14	9	CC[C@@H](Nc1c(Nc2cccc(C(=O)N(C)C)c2O)c(=O)c1=O)c1cc(CCCCN2CCOCC2)co1	
283	4	CC[C@@H](Nc1c(Nc2cccc(C(=O)N(C)C)c2O)c(=O)c1=O)c1cc(C2CCCCC2)co1	
24	5	CC[C@@H](Nc1c(Nc2cccc(C(=O)N(C)C)c2O)c(=O)c1=O)c1cc(C)cs1	
146	5	CC[C@@H](Nc1c(Nc2cccc(C(=O)N(C)C)c2O)c(=O)c1=O)c1ccc(C)s1	
34	2	CCCCc1coc([C@@H](CC)Nc2c(Nc3cccc(C(=O)N(C)C)c3O)c(=O)c2=O)c1	
10	3	CC(C)c1coc([C@H](Nc2c(Nc3cccc(C(=O)N(C)C)c3O)c(=O)c2=O)C2CC2)c1	
53	3	CC[C@@H](Nc1c(Nc2cccc(C(=O)N(C)C)c2O)c(=O)c1=O)c1cc(C2CCCC2)co1	
16	6	CC(C)c1coc([C@H](Nc2c(Nc3cccc(C(=O)N(C)C)c3O)c(=O)c2=O)C(F)(F)F)c1	
379	25	CCc1ccoc1[C@@H](CC)Nc1c(Nc2cccc(C(=O)N(C)C)c2O)c(=O)c1=O	
11	4	CC(C)c1coc([C@H](Nc2c(Nc3cccc(C(=O)N(C)C)c3O)c(=O)c2=O)C(C)C)c1	
